ChEMBL document CHEMBL1165943, “Design and synthesis of new anticancer pyrimidines with multiple-kinase inhibitory effect” (Bioorg Med Chem, 2010)

Tests used:
MDA-MB-468 = assay: Growth inhibition of human MDA-MB-468 cells after 48 hrs by sulforhodamine B assay; type: functional, cell-based; settings: MDA-MB-468, 48 h
Outline: (§1)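 Cells grown in RPMI 1640 with 5% FBS and 2 mM L-glutamine, seeded at 5,000–40,000 cells/well according to doubling time. After 24 h, time-zero plates are TCA-fixed. Five concentrations (10-fold or ½log dilutions, DMSO stocks) are applied for 48 h at 37 °C, 5% CO₂. Cells are TCA-fixed, SRB-stained and read at 515 nm. IC₅₀ is taken from [(Ti−Tz)/(C−Tz)]×100 = 50.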

NCI-H322M [1] = assay: Cytotoxicity against human NCI-H322M cells assessed as cell growth at 0.001 uM after 48 hrs by sulforhodamine B assay; type: functional; settings: read-out: Activity
NCI-H522 [2] = assay: Cytotoxicity against human NCI-H522 cells assessed as cell growth at 0.001 uM after 48 hrs by sulforhodamine B assay; type: functional; settings: NCI-H522, 48 h, read-out: Activity
SF-539 = assay: Cytotoxicity against human SF539 cells assessed as cell growth at 0.001 uM after 48 hrs by sulforhodamine B assay; type: functional; settings: SF-539, 48 h, read-out: Activity
SNB-19 = assay: Cytotoxicity against human SNB19 cells assessed as cell growth at 0.001 uM after 48 hrs by sulforhodamine B assay; type: functional; settings: SNB-19, 48 h, read-out: Activity
U-251 [3] = assay: Cytotoxicity against human U251 cells assessed as cell growth at 0.001 uM after 48 hrs by sulforhodamine B assay; type: functional; settings: U-251, 48 h, read-out: Activity
Malme-3M [4] = assay: Cytotoxicity against human MALME-3M cells assessed as cell growth at 0.001 uM after 48 hrs by sulforhodamine B assay; type: functional; settings: read-out: Activity
SK-MEL-2 [5] = assay: Cytotoxicity against human SK-MEL-2 cells assessed as cell growth at 0.001 uM after 48 hrs by sulforhodamine B assay; type: functional; settings: SK-MEL-2, 48 h, read-out: Activity
OVCAR-3 = assay: Cytotoxicity against human OVCAR-3 cells assessed as cell growth at 0.001 uM after 48 hrs by sulforhodamine B assay; type: functional; settings: OVCAR-3, 48 h, read-out: Activity
SW-620 = assay: Cytotoxicity against human SW620 cells assessed as cell growth at 100 nM after 48 hrs by sulforhodamine B assay; type: functional; settings: SW-620, 48 h, read-out: Activity
LOX IMVI = assay: Cytotoxicity against human LOXIMVI cells assessed as cell growth at 100 nM after 48 hrs by sulforhodamine B assay; type: functional; settings: read-out: Activity
SK-MEL-2 [6] = assay: Cytotoxicity against human SK-MEL-2 cells assessed as cell growth at 100 nM after 48 hrs by sulforhodamine B assay; type: functional; settings: SK-MEL-2, 48 h, read-out: Activity
NCI/ADR-RES = assay: Cytotoxicity against human NCI/ADR-RES cells assessed as cell growth at 100 nM after 48 hrs by sulforhodamine B assay; type: functional; settings: read-out: Activity
SK-OV-3 = assay: Cytotoxicity against human SKOV3 cells assessed as cell growth at 100 nM after 48 hrs by sulforhodamine B assay; type: functional; settings: SK-OV-3, 48 h, read-out: Activity
CAKI-1 = assay: Cytotoxicity against human Caki1 cells assessed as cell growth at 100 nM after 48 hrs by sulforhodamine B assay; type: functional; settings: CAKI-1, 48 h, read-out: Activity
MOLT-4 = assay: Cytotoxicity against human MOLT4 cells assessed as cell growth at 0.01 uM after 48 hrs by sulforhodamine B assay; type: functional; settings: MOLT-4, 48 h, read-out: Activity
HCT-15 = assay: Cytotoxicity against human HCT15 cells assessed as cell growth at 0.01 uM after 48 hrs by sulforhodamine B assay; type: functional; settings: HCT-15, 48 h, read-out: Activity
KM12 = assay: Cytotoxicity against human KM12 cells assessed as cell growth at 0.01 uM after 48 hrs by sulforhodamine B assay; type: functional; settings: KM12, 48 h, read-out: Activity
U-251 [7] = assay: Cytotoxicity against human U251 cells assessed as cell growth at 0.01 uM after 48 hrs by sulforhodamine B assay; type: functional; settings: U-251, 48 h, read-out: Activity
Malme-3M [8] = assay: Cytotoxicity against human MALME-3M cells assessed as cell growth at 0.01 uM after 48 hrs by sulforhodamine B assay; type: functional; settings: read-out: Activity
M14 = assay: Cytotoxicity against human M14 cells assessed as cell growth at 0.01 uM after 48 hrs by sulforhodamine B assay; type: functional; settings: M14, 48 h, read-out: Activity
DU-145 = assay: Cytotoxicity against human DU145 cells assessed as cell growth at 100 nM after 48 hrs by sulforhodamine B assay; type: functional; settings: DU-145, 48 h, read-out: Activity
A549 = assay: Cytotoxicity against human A549 cells assessed as cell growth at 1 uM after 48 hrs by sulforhodamine B assay; type: functional; settings: A549, 48 h, read-out: Activity
Outline: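 Cells grown in RPMI 1640 with 5% FBS and 2 mM L-glutamine, seeded at 5,000–40,000 cells/well by doubling time. Time-zero plates TCA-fixed after 24 h. Five concentrations (10-fold or half-log dilutions from DMSO stock) added; 48 h at 37 °C, 5% CO2. Cold TCA fixation (final 10%, 60 min, 4 °C), 0.4% SRB stain, dye solubilized in 10 mM trizma base, A515.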

HOP-62 = assay: Cytotoxicity against human HOP62 cells assessed as cell growth at 1 uM after 48 hrs by sulforhodamine B assay; type: functional; settings: HOP-62, 48 h, read-out: Activity
NCI-H322M [9] = assay: Cytotoxicity against human NCI-H322M cells assessed as cell growth at 1 uM after 48 hrs by sulforhodamine B assay; type: functional; settings: read-out: Activity
UACC-257 = assay: Cytotoxicity against human UACC257 cells assessed as cell growth at 0.01 uM after 48 hrs by sulforhodamine B assay; type: functional; settings: UACC-257, 48 h, read-out: Activity
OVCAR-8 [10] = assay: Cytotoxicity against human OVCAR8 cells assessed as cell growth at 0.01 uM after 48 hrs by sulforhodamine B assay; type: functional; settings: OVCAR-8, 48 h, read-out: Activity
UACC-62 = assay: Cytotoxicity against human UACC62 cells assessed as cell growth at 1 uM after 48 hrs by sulforhodamine B assay; type: functional; settings: UACC-62, 48 h, read-out: Activity
OVCAR-8 [11] = assay: Cytotoxicity against human OVCAR8 cells assessed as cell growth at 1 uM after 48 hrs by sulforhodamine B assay; type: functional; settings: OVCAR-8, 48 h, read-out: Activity
UO-31 = assay: Cytotoxicity against human UO31 cells assessed as cell growth at 1 uM after 48 hrs by sulforhodamine B assay; type: functional; settings: UO-31, 48 h, read-out: Activity
NCI-H522 [12] = assay: Cytotoxicity against human NCI-H522 cells assessed as cell growth at 10 uM after 48 hrs by sulforhodamine B assay; type: functional; settings: NCI-H522, 48 h, read-out: Activity
NCI-H23 = assay: Growth inhibition of human NCI-H23 cells after 48 hrs by sulforhodamine B assay; type: functional, cell-based; settings: NCI-H23, 48 h; outline: as §1
U-251 [13] = assay: Growth inhibition of human U251 cells after 48 hrs by sulforhodamine B assay; type: functional, cell-based; outline: as §1

`CC(=O)c1ccccc1-c1ccc(-c2ccnc(NC(=O)Nc3cc(N4CCOCC4)cc(C(F)(F)F)c3)n2)cn1` was tested, and the GI50 (MDA-MB-468) was > 100 µM, the IC50 (MDA-MB-468) was > 100 µM and the LC50 (MDA-MB-468) was > 100 µM. For the same compound, the TGI (MDA-MB-468) was > 100 µM, the growth at 0.001 µM (NCI-H322M [1]) was 101% and the growth at 0.001 µM (NCI-H522 [2]) was 91%. It also gave a growth at 0.001 µM (SF-539) of 97%, a growth at 0.001 µM (SNB-19) of 98% and a growth at 0.001 µM (U-251 [3]) of 93%. The growth at 0.001 µM (Malme-3M [4]) was 94%, the growth at 0.001 µM (SK-MEL-2 [5]) was 102% and the growth at 0.001 µM (OVCAR-3) was 107%. For the same compound, the growth at 0.1 µM (SW-620) was 93%, the growth at 0.1 µM (LOX IMVI) was 90% and the growth at 0.1 µM (SK-MEL-2 [6]) was 102%. The growth at 0.1 µM (NCI/ADR-RES) was 75%, the growth at 0.1 µM (SK-OV-3) was 118% and the growth at 0.1 µM (CAKI-1) was 84%. It also gave a growth at 0.01 µM (MOLT-4) of 76%, a growth at 0.01 µM (HCT-15) of 98% and a growth at 0.01 µM (KM12) of 98%. For the same compound, the growth at 0.01 µM (U-251 [7]) was 98%, the growth at 0.01 µM (Malme-3M [8]) was 103% and the growth at 0.01 µM (M14) was 95%. For the same compound, the growth at 0.1 µM (DU-145) was 77%, the growth at 1 µM (A549) was 82% and the growth at 1 µM (HOP-62) was 21%. It also gave a growth at 1 µM (NCI-H322M [9]) of 88%, a growth at 0.01 µM (UACC-257) of 79% and a growth at 0.01 µM (OVCAR-8 [10]) of 93%. It also gave a growth at 1 µM (UACC-62) of 73%, a growth at 1 µM (OVCAR-8 [11]) of 41% and a growth at 1 µM (UO-31) of 82%. For the same compound, the growth at 10 µM (NCI-H522 [12]) was 40%, the GI50 (NCI-H23) was 2.95 µM and the IC50 (NCI-H23) was > 100 µM. For the same compound, the TGI (NCI-H23) was > 100 µM, the CC50 (NCI-H23; read-out: LC50 (the source's name)) was > 100 µM and the TGI (U-251 [13]) was > 100 µM. The GI50 (U-251 [13]; Homo sapiens, U-251, 48 h) was 5.36 µM, the IC50 (U-251 [13]; Homo sapiens, U-251, 48 h) was 34.9 µM and the CC50 (U-251 [13]; Homo sapiens, U-251, 48 h, read-out: LC50 (the source's name)) was > 100 µM.
